Results as given in ChEMBL document CHEMBL4152188, “Design, synthesis and biological evaluation of C(4) substituted monobactams as antibacterial agents against multidrug-resistant Gram-negative bacteria” (Eur J Med Chem, 2018).
Converted amounts (≈) assume the structure as drawn.

Tests used:
Format in all cases: functional
[1] = tested on: Klebsiella pneumoniae; test: Selectivity index, ratio of MIC for against KPC-2 producing Klebsiella pneumoniae isolate 212423 to MIC for against KPC-2 producing Klebsiella pneumoniae isolate 212423 in presence of BPL
[2] = tested on: Pseudomonas aeruginosa; test: Antibacterial activity against IMP-4 producing Pseudomonas aeruginosa isolate 209321 after 18 hrs by CLSI broth microdilution method; settings: isolate 209321, 18 h
[3] = tested on: Klebsiella pneumoniae; test: Antibacterial activity against KPC-2 producing Klebsiella pneumoniae isolate 212229 after 18 hrs by CLSI broth microdilution method; settings: isolate 212229, 18 h
[4] = tested on: Escherichia coli; test: Antibacterial activity against extended-spectrum beta-lactamase producing Escherichia coli isolate 208687 after 18 hrs in presence of BPL by CLSI broth microdilution method; settings: isolate 208687, 18 h
How it was run: (§1)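 CLSI broth microdilution against clinical isolates (ESBL E. coli, KPC-2 MDR K. pneumoniae, IMP-4 MDR P. aeruginosa; five per species). Iron limitation: Mueller-Hinton broth supplemented with 16 mg/liter 2,2'-bipyridyl to complex iron and induce iron uptake systems. Read-out: MIC.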

[5] = tested on: Pseudomonas aeruginosa; test: Antibacterial activity against IMP-4 producing Pseudomonas aeruginosa isolate 207272 after 18 hrs in presence of BPL by CLSI broth microdilution method; settings: isolate 207272, 18 h; how it was run: as §1
[6] = tested on: Klebsiella pneumoniae; test: Antibacterial activity against KPC-2 producing Klebsiella pneumoniae isolate 212423 after 18 hrs in presence of BPL by CLSI broth microdilution method; settings: isolate 212423, 18 h; how it was run: as §1
[7] = tested on: Escherichia coli; test: Selectivity index, ratio of MIC for against Escherichia coli isolate 210737 to MIC for Escherichia coli isolate 210737 in presence of BPL
[8] = tested on: Escherichia coli; test: Antibacterial activity against Escherichia coli isolate 210737 after 18 hrs in presence of BPL by CLSI broth microdilution method; settings: isolate 210737, 18 h; how it was run: as §1
[9] = tested on: Klebsiella pneumoniae; test: Antibacterial activity against KPC-2 producing Klebsiella pneumoniae isolate 209735 after 18 hrs by CLSI broth microdilution method; settings: isolate 209735, 18 h
[10] = tested on: Pseudomonas aeruginosa; test: Selectivity index, ratio of MIC for against IMP-4 producing Pseudomonas aeruginosa isolate 208247 to MIC for against IMP-4 producing Pseudomonas aeruginosa isolate 208247 in presence of BPL
[11] = tested on: Pseudomonas aeruginosa; test: Antibacterial activity against IMP-4 producing Pseudomonas aeruginosa isolate 208247 after 18 hrs by CLSI broth microdilution method; settings: isolate 208247, 18 h
[12] = tested on: Pseudomonas aeruginosa; test: Antibacterial activity against IMP-4 producing Pseudomonas aeruginosa isolate 209471 after 18 hrs by CLSI broth microdilution method; settings: isolate 209471, 18 h
[13] = tested on: Pseudomonas aeruginosa; test: Antibacterial activity against IMP-4 producing Pseudomonas aeruginosa isolate 207272 after 18 hrs by CLSI broth microdilution method; settings: isolate 207272, 18 h
[14] = tested on: Pseudomonas aeruginosa; test: Antibacterial activity against IMP-4 producing Pseudomonas aeruginosa isolate 212886 after 18 hrs in presence of BPL by CLSI broth microdilution method; settings: isolate 212886, 18 h; how it was run: as §1
[15] = tested on: Klebsiella pneumoniae; test: Selectivity index, ratio of MIC for against KPC-2 producing Klebsiella pneumoniae isolate 209735 to MIC for against KPC-2 producing Klebsiella pneumoniae isolate 209735 in presence of BPL
[16] = tested on: Klebsiella pneumoniae; test: Antibacterial activity against KPC-2 producing Klebsiella pneumoniae isolate 212232 after 18 hrs by CLSI broth microdilution method; settings: isolate 212232, 18 h
[17] = tested on: Escherichia coli; test: Selectivity index, ratio of MIC for against extended-spectrum beta-lactamase producing Escherichia coli isolate 208687 to MIC for extended-spectrum beta-lactamase producing Escherichia coli isolate 208687 in presence of BPL
[18] = tested on: Pseudomonas aeruginosa; test: Antibacterial activity against IMP-4 producing Pseudomonas aeruginosa isolate 208247 after 18 hrs in presence of BPL by CLSI broth microdilution method; settings: isolate 208247, 18 h; how it was run: as §1
[19] = tested on: Pseudomonas aeruginosa; test: Selectivity index, ratio of MIC for against IMP-4 producing Pseudomonas aeruginosa isolate 207272 to MIC for against IMP-4 producing Pseudomonas aeruginosa isolate 207272 in presence of BPL
[20] = tested on: Klebsiella pneumoniae; test: Antibacterial activity against KPC-2 producing Klebsiella pneumoniae isolate 209735 after 18 hrs in presence of BPL by CLSI broth microdilution method; settings: isolate 209735, 18 h; how it was run: as §1
[21] = tested on: Escherichia coli; test: Antibacterial activity against extended-spectrum beta-lactamase producing Escherichia coli isolate 212648 after 18 hrs by CLSI broth microdilution method; settings: isolate 212648, 18 h
[22] = tested on: Pseudomonas aeruginosa; test: Antibacterial activity against IMP-4 producing Pseudomonas aeruginosa isolate 212886 after 18 hrs by CLSI broth microdilution method; settings: isolate 212886, 18 h
[23] = tested on: Escherichia coli; test: Antibacterial activity against extended-spectrum beta-lactamase producing Escherichia coli isolate 106342 after 18 hrs by CLSI broth microdilution method; settings: isolate 106342, 18 h
[24] = tested on: Escherichia coli; test: Antibacterial activity against extended-spectrum beta-lactamase producing Escherichia coli isolate 212648 after 18 hrs in presence of BPL by CLSI broth microdilution method; settings: isolate 212648, 18 h; how it was run: as §1
[25] = tested on: Pseudomonas aeruginosa; test: Selectivity index, ratio of MIC for against IMP-4 producing Pseudomonas aeruginosa isolate 212886 to MIC for against IMP-4 producing Pseudomonas aeruginosa isolate 212886 in presence of BPL
[26] = tested on: Escherichia coli; test: Selectivity index, ratio of MIC for against extended-spectrum beta-lactamase producing Escherichia coli isolate 212648 to MIC for extended-spectrum beta-lactamase producing Escherichia coli isolate 212648 in presence of BPL
[27] = tested on: Escherichia coli; test: Antibacterial activity against Escherichia coli isolate 210737 after 18 hrs by CLSI broth microdilution method; settings: isolate 210737, 18 h
[28] = tested on: Escherichia coli; test: Antibacterial activity against extended-spectrum beta-lactamase producing Escherichia coli isolate 209285 after 18 hrs in presence of BPL by CLSI broth microdilution method; settings: isolate 209285, 18 h; how it was run: as §1
[29] = tested on: Escherichia coli; test: Selectivity index, ratio of MIC for against extended-spectrum beta-lactamase producing Escherichia coli isolate 209285 to MIC for extended-spectrum beta-lactamase producing Escherichia coli isolate 209285 in presence of BPL
[30] = tested on: Klebsiella pneumoniae; test: Selectivity index, ratio of MIC for against KPC-2 producing Klebsiella pneumoniae isolate 212229 to MIC for against KPC-2 producing Klebsiella pneumoniae isolate 212229 in presence of BPL
[31] = tested on: Pseudomonas aeruginosa; test: Selectivity index, ratio of MIC for against IMP-4 producing Pseudomonas aeruginosa isolate 209471 to MIC for against IMP-4 producing Pseudomonas aeruginosa isolate 209471 in presence of BPL
[32] = tested on: Klebsiella pneumoniae; test: Selectivity index, ratio of MIC for against KPC-2 producing Klebsiella pneumoniae isolate 212232 to MIC for against KPC-2 producing Klebsiella pneumoniae isolate 212232 in presence of BPL
[33] = tested on: Pseudomonas aeruginosa; test: Antibacterial activity against IMP-4 producing Pseudomonas aeruginosa isolate 209321 after 18 hrs in presence of BPL by CLSI broth microdilution method; settings: isolate 209321, 18 h; how it was run: as §1
[34] = tested on: Escherichia coli; test: Antibacterial activity against extended-spectrum beta-lactamase producing Escherichia coli isolate 209285 after 18 hrs by CLSI broth microdilution method; settings: isolate 209285, 18 h
[35] = tested on: Klebsiella pneumoniae; test: Antibacterial activity against KPC-2 producing Klebsiella pneumoniae isolate 212423 after 18 hrs by CLSI broth microdilution method; settings: isolate 212423, 18 h
[36] = tested on: Escherichia coli; test: Antibacterial activity against extended-spectrum beta-lactamase producing Escherichia coli isolate 208687 after 18 hrs by CLSI broth microdilution method; settings: isolate 208687, 18 h
[37] = tested on: Klebsiella pneumoniae; test: Antibacterial activity against KPC-2 producing Klebsiella pneumoniae isolate 209632 after 18 hrs by CLSI broth microdilution method; settings: isolate 209632, 18 h
[38] = tested on: Klebsiella pneumoniae; test: Selectivity index, ratio of MIC for against KPC-2 producing Klebsiella pneumoniae isolate 209632 to MIC for against KPC-2 producing Klebsiella pneumoniae isolate 209632 in presence of BPL
[39] = tested on: Pseudomonas aeruginosa; test: Selectivity index, ratio of MIC for against IMP-4 producing Pseudomonas aeruginosa isolate 209321 to MIC for against IMP-4 producing Pseudomonas aeruginosa isolate 209321 in presence of BPL
[40] = tested on: Klebsiella pneumoniae; test: Antibacterial activity against KPC-2 producing Klebsiella pneumoniae isolate 212229 after 18 hrs in presence of BPL by CLSI broth microdilution method; settings: isolate 212229, 18 h; how it was run: as §1
[41] = tested on: Escherichia coli; test: Antibacterial activity against extended-spectrum beta-lactamase producing Escherichia coli isolate 106342 after 18 hrs in presence of BPL by CLSI broth microdilution method; settings: isolate 106342, 18 h; how it was run: as §1
[42] = tested on: Escherichia coli; test: Selectivity index, ratio of MIC for against extended-spectrum beta-lactamase producing Escherichia coli isolate 106342 to MIC for extended-spectrum beta-lactamase producing Escherichia coli isolate 106342 in presence of BPL
[43] = tested on: Klebsiella pneumoniae; test: Antibacterial activity against KPC-2 producing Klebsiella pneumoniae isolate 209632 after 18 hrs in presence of BPL by CLSI broth microdilution method; settings: isolate 209632, 18 h; how it was run: as §1
[44] = tested on: Pseudomonas aeruginosa; test: Antibacterial activity against IMP-4 producing Pseudomonas aeruginosa isolate 209471 after 18 hrs in presence of BPL by CLSI broth microdilution method; settings: isolate 209471, 18 h; how it was run: as §1
[45] = tested on: Klebsiella pneumoniae; test: Antibacterial activity against KPC-2 producing Klebsiella pneumoniae isolate 212232 after 18 hrs in presence of BPL by CLSI broth microdilution method; settings: isolate 212232, 18 h; how it was run: as §1

With `CC(C)C(O/N=C(\C(=O)N[C@@H]1C(=O)N(S(=O)(=O)O)[C@@H]1COC(=O)C1CN(C(=O)c2ccc(O)c(O)c2Cl)C1)c1csc(N)n1)c1cc(=O)c(O)cn1O` (stereo not given in full) the “Selectivity Index” value [1] was >8, the MIC [2] was 64 µg/mL (≈ 80 µM) and the MIC [3] was > 64 µg/mL. It also gave an MIC [4] of 2 µg/mL, an MIC [5] of 16 µg/mL and an MIC [6] of 8 µg/mL. For the same compound, the “Selectivity Index” value [7] was 1 - 8, the MIC [8] was 64 µg/mL and the MIC [9] was > 64 µg/mL. For the same compound, the “Selectivity Index” value [10] was 1, the MIC [11] was 32 µg/mL (≈ 40 µM) and the MIC [12] was 64 µg/mL (≈ 80 µM). For the same compound, the MIC [13] was 32 µg/mL (≈ 40 µM), the MIC [14] was > 64 µg/mL and the “Selectivity Index” value [15] was >8. The MIC [16] was > 64 µg/mL, the “Selectivity Index” value [17] was 8 and the MIC [18] was 32 µg/mL. For the same compound, the “Selectivity Index” value [19] was 2, the MIC [20] was 8 µg/mL and the MIC [21] was 16 µg/mL (≈ 20 µM). The MIC [22] was > 64 µg/mL, the MIC [23] was 8 µg/mL (≈ 10 µM) and the MIC [24] was 16 µg/mL. The “Selectivity Index” value [25] was 1 - 2, the “Selectivity Index” value [26] was 1 and the MIC [27] was > 64 µg/mL. For the same compound, the MIC [28] was 8 µg/mL, the “Selectivity Index” value [29] was 2 and the “Selectivity Index” value [30] was >8. The “Selectivity Index” value [31] was 2, the “Selectivity Index” value [32] was >16 and the MIC [33] was 32 µg/mL. The MIC [34] was 16 µg/mL (≈ 20 µM), the MIC [35] was > 64 µg/mL and the MIC [36] was 16 µg/mL (≈ 20 µM). The MIC [37] was > 64 µg/mL, the “Selectivity Index” value [38] was >8 and the “Selectivity Index” value [39] was 2. For the same compound, the MIC [40] was 8 µg/mL, the MIC [41] was 4 µg/mL and the “Selectivity Index” value [42] was 2. It also gave an MIC [43] of 8 µg/mL, an MIC [44] of 32 µg/mL and an MIC [45] of 4 µg/mL.
